Measured values from ChEMBL document CHEMBL5376017, “Glucosamine substituted sulfonylureas: IRS-PI3K-PKC-AKT-GLUT4 insulin signalling pathway intriguing agent” (RSC Med Chem, 2024).
Calls of active or inactive are those of the source. The rule behind the calls is not given here.

Legend:
L6 [1] = assay: Upregulation of IRS-1 expression in insulin resistant myotube differentiated rat L6 cells incubated for 24 hrs by qRT-PCR analysis; format: functional, cell-based
How it was run: (§1)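 L6 myoblasts differentiated to myotubes in DMEM with 2% horse serum for 7 days, 2 × 10^4 cells per well. Insulin resistance induced in three steps: 25 mM glucose plus insulin for 24 h, then 5 mM glucose without insulin for 5 h, then insulin for 30 min. Compounds in DMEM with 2% inactivated FBS for 24 h. qPCR normalized to geometric mean of β-actin and γ-actin. Mean ± SEM, one-way ANOVA with Duncan test.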

L6 [2] = assay: Upregulation of PKB/AKT2 expression in insulin resistant myotube differentiated rat L6 cells incubated for 24 hrs by qRT-PCR analysis; format: functional, cell-based; how it was run: as §1
L6 [3] = assay: Downregulation of PKC-alpha expression in insulin resistant myotube differentiated rat L6 cells incubated for 24 hrs by qRT-PCR analysis; format: functional, cell-based; how it was run: as §1
L6 [4] = assay: Upregulation of GLUT4 expression in insulin resistant myotube differentiated rat L6 cells incubated for 24 hrs by qRT-PCR analysis; format: functional, cell-based; how it was run: as §1
Soleus muscle [5] = assay: Downregulation of PKC-alpha expression in insulin resistant Sprague-Dawley rat soleus muscle incubated for 24 hrs by qRT-PCR analysis; format: functional, tissue-based
How it was run: (§2)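 Isolated rat soleus muscle in gassed (95% O2–5% CO2) Krebs–Henseleit buffer. Insulin resistance induced in four steps: KHB with 0.1% BSA and 1 mM pyruvate for 24 h at 37 °C, then high glucose/insulin for 24 h, then 25 mM glucose for 5 h, then insulin for 30 min. Tissue then exposed in KHB for 24 h. qPCR normalized to β-/γ-actin geometric mean. Mean ± SEM, ANOVA/Duncan.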

Soleus muscle [6] = assay: Upregulation of PI3K expression in insulin resistant Sprague-Dawley rat soleus muscle incubated for 24 hrs by qRT-PCR analysis; format: functional, tissue-based; how it was run: as §2
Soleus muscle [7] = assay: Upregulation of GLUT4 expression in insulin resistant Sprague-Dawley rat soleus muscle incubated for 24 hrs by qRT-PCR analysis; format: functional, tissue-based; how it was run: as §2
L6 [8] = assay: Downregulation of PKC-alpha expression in insulin resistant myotube differentiated rat L6 cells at 1 to 2 uM incubated for 24 hrs by qRT-PCR analysis; format: functional, cell-based; details: dose 1-2 µM; how it was run: as §1
L6 [9] = assay: Upregulation of GLUT4 expression in insulin resistant myotube differentiated rat L6 cells at 1 to 2 uM incubated for 24 hrs by qRT-PCR analysis; format: functional, cell-based; details: dose 1-2 µM; how it was run: as §1
[10] = Cytotoxicity against rat L6 cells assessed as cell viability at 50 to 250 uM incubated for 24 hrs by MTT assay relative to control; format: toxicity, cell-based; details: dose 50-250 µM, read-out: Activity
How it was run: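 Rat L6 myoblasts, 2 × 10^4 cells per mL, allowed to attach, then exposed for 24 h to five concentrations (50–250 μM) from DMSO stocks; 0.1% DMSO as negative control. MTT at 0.5 mg mL−1 added for 4 h, formazan dissolved in DMSO, absorbance read at 570 nm. Viability calculated against control. Triplicate wells, three independent experiments.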

L6 [11] = assay: Upregulation of PKB/AKT2 expression in insulin resistant myotube differentiated rat L6 cells at 2 uM incubated for 24 hrs by qRT-PCR analysis; format: functional, cell-based; how it was run: as §1
Soleus muscle [12] = assay: Upregulation of IRS-1 expression in insulin resistant Sprague-Dawley rat soleus muscle at 1 to 2 uM incubated for 24 hrs by qRT-PCR analysis; format: functional, tissue-based; details: dose 1-2 µM; how it was run: as §2
L6 [13] = assay: Upregulation of PI3K expression in insulin resistant myotube differentiated rat L6 cells at 1 to 2 uM incubated for 24 hrs by qRT-PCR analysis; format: functional, cell-based; details: dose 1-2 µM; how it was run: as §1
Soleus muscle [14] = assay: Downregulation of PKC-alpha expression in insulin resistant Sprague-Dawley rat soleus muscle at 1 to 2 uM incubated for 24 hrs by qRT-PCR analysis; format: functional, tissue-based; details: dose 1-2 µM; how it was run: as §2
Soleus muscle [15] = assay: Upregulation of GLUT4 expression in insulin resistant Sprague-Dawley rat soleus muscle at 1 to 2 uM incubated for 24 hrs by qRT-PCR analysis; format: functional, tissue-based; details: dose 1-2 µM; how it was run: as §2
Soleus muscle [16] = assay: Upregulation of PI3K expression in insulin resistant Sprague-Dawley rat soleus muscle at 1 to 2 uM incubated for 24 hrs by qRT-PCR analysis; format: functional, tissue-based; details: dose 1-2 µM; how it was run: as §2
Soleus muscle [17] = assay: Upregulation of PKB/AKT2 insulin resistant Sprague-Dawley rat soleus muscle at 2 uM incubated for 24 hrs by qRT-PCR analysis; format: functional, tissue-based; how it was run: as §2
L6 [18] = assay: Upregulation of IRS-1 expression in insulin resistant myotube differentiated rat L6 cells at 1 to 2 uM incubated for 24 hrs by qRT-PCR analysis; format: functional, cell-based; details: dose 1-2 µM; how it was run: as §1

What does the source list for `CN(C)C(=N)NC(=N)N`?
Activity (L6 [1]): Active; Activity (L6 [2]): Active; Activity (L6 [3]): Active; Activity (L6 [4]): Active; Activity (Soleus muscle [5]): Active; Activity (Soleus muscle [6]): Active; Activity (Soleus muscle [7]): Active

Which Activity (L6 [1]) does the source give for `CCC1=C(C)CN(C(=O)NCCc2ccc(S(=O)(=O)NC(=O)N[C@H]3CC[C@H](C)CC3)cc2)C1=O` here?
Its Activity is “Active”.

And the Activity (L6 [2])?
The Activity was “Active”.

What about the Activity (L6 [3]) of the same molecule?
Its Activity is “Active”.

And the Activity (Soleus muscle [5])?
Its Activity is “Active”.

What about the Activity (Soleus muscle [6]) of the same molecule?
The Activity was “Active”.

And the Activity (Soleus muscle [7])?
Its Activity is “Active”.

For `CC(=O)OC[C@H]1OC(OC(C)=O)[C@H](NC(=O)NS(=O)(=O)c2ccc(Cl)cc2)[C@@H](OC(C)=O)[C@@H]1OC(C)=O` (some centres undefined), which Activity (L6 [8]) is on record?
The Activity was “Active”.

What about the Activity (L6 [9]) of the same molecule?
The Activity was “Active”.

What about the viability at 24 h, up to 250 µM [10] of the same molecule?
Its viability at 24 h, up to 250 µM is 50%.

What about the Activity (L6 [11]) of the same molecule?
The Activity was “Active”.

What about the Activity (Soleus muscle [12]) of the same molecule?
The Activity was “Active”.

And the Activity (L6 [13])?
Its Activity is “Active”.

And the Activity (Soleus muscle [14])?
Its Activity is “Active”.

And the Activity (Soleus muscle [15])?
Its Activity is “Active”.

What about the Activity (Soleus muscle [16]) of the same molecule?
The Activity was “Active”.

And the Activity (Soleus muscle [17])?
The Activity was “Active”.

What about the Activity (L6 [18]) of the same molecule?
Its Activity is “Active”.

Which results are given for `O=C(N[C@H]1C(O)O[C@H](CO)[C@@H](O)[C@@H]1O)NS(=O)(=O)c1ccc(Cl)cc1` (some centres undefined)?
Activity (L6 [8]): Active; Activity (L6 [9]): Active; viability at 24 h, up to 250 µM [10]: 50%; Activity (L6 [11]): Active; Activity (Soleus muscle [12]): Active; Activity (L6 [13]): Active; Activity (Soleus muscle [14]): Active; Activity (Soleus muscle [15]): Active; Activity (Soleus muscle [16]): Active; Activity (Soleus muscle [17]): Active; Activity (L6 [18]): Active

With `Cc1ccc(S(=O)(=O)NC(=O)N[C@H]2C(O)O[C@H](CO)[C@@H](O)[C@@H]2O)cc1` (some centres undefined) as the molecule, how does the Activity (L6 [8]) read?
The Activity was “Active”.

What about the Activity (L6 [9]) of the same molecule?
Its Activity is “Active”.

And the viability at 24 h, up to 250 µM [10]?
The viability at 24 h, up to 250 µM was 50%.

And the Activity (L6 [11])?
Its Activity is “Active”.

And the Activity (Soleus muscle [12])?
Its Activity is “Active”.

And the Activity (L6 [13])?
The Activity was “Active”.

And the Activity (Soleus muscle [14])?
The Activity was “Active”.

And the Activity (Soleus muscle [15])?
The Activity was “Active”.

And the Activity (Soleus muscle [16])?
Its Activity is “Active”.

And the Activity (Soleus muscle [17])?
Its Activity is “Active”.

And the Activity (L6 [18])?
The Activity was “Active”.

Which results are given for `CC(=O)OC[C@H]1OC(OC(C)=O)[C@H](NC(=O)NS(=O)(=O)c2ccc(C)cc2)[C@@H](OC(C)=O)[C@@H]1OC(C)=O` (some centres undefined)?
Activity (L6 [8]): Active; Activity (L6 [9]): Active; viability at 24 h, up to 250 µM [10]: 50%; Activity (L6 [11]): Active; Activity (Soleus muscle [12]): Active; Activity (L6 [13]): Active; Activity (Soleus muscle [14]): Active; Activity (Soleus muscle [15]): Active; Activity (Soleus muscle [16]): Active; Activity (Soleus muscle [17]): Active; Activity (L6 [18]): Active

What does the source list for `CC(=O)OC[C@H]1OC(OC(C)=O)[C@H](NC(=O)NS(=O)(=O)c2ccccc2)[C@@H](OC(C)=O)[C@@H]1OC(C)=O` (some centres undefined)?
Activity (L6 [8]): Active; Activity (L6 [9]): Active; viability at 24 h, up to 250 µM [10]: 50%; Activity (L6 [11]): Active; Activity (Soleus muscle [12]): Active; Activity (L6 [13]): Active; Activity (Soleus muscle [14]): Active; Activity (Soleus muscle [15]): Active; Activity (Soleus muscle [16]): Active; Activity (Soleus muscle [17]): Active; Activity (L6 [18]): Active

Which Activity (L6 [8]) does the source give for `O=C(N[C@H]1C(O)O[C@H](CO)[C@@H](O)[C@@H]1O)NS(=O)(=O)c1ccccc1` (some centres undefined) here?
The Activity was “Active”.

And the Activity (L6 [9])?
Its Activity is “Active”.

And the viability at 24 h, up to 250 µM [10]?
Its viability at 24 h, up to 250 µM is under 50%.

And the Activity (L6 [11])?
The Activity was “Active”.

What about the Activity (Soleus muscle [12]) of the same molecule?
Its Activity is “Active”.

And the Activity (L6 [13])?
The Activity was “Active”.

And the Activity (Soleus muscle [14])?
The Activity was “Active”.

And the Activity (Soleus muscle [15])?
Its Activity is “Active”.

What about the Activity (Soleus muscle [16]) of the same molecule?
The Activity was “Active”.

What about the Activity (Soleus muscle [17]) of the same molecule?
The Activity was “Active”.

What about the Activity (L6 [18]) of the same molecule?
Its Activity is “Active”.
